Test results published in ChEMBL document CHEMBL3600378 (J Med Chem, 2015).

Columns and labels:
[1] = molecular target: T1, Alpha-1A adrenergic receptor (Homo sapiens) (UniProt P35348); experiment: Intrinsic activity at human alpha1A-adrenergic receptor expressed in HEK293 cells assessed as calcium flux by fluorescence assay relative to norepinephrine; assay type: functional, cell-based
T1 sequence (whole entry): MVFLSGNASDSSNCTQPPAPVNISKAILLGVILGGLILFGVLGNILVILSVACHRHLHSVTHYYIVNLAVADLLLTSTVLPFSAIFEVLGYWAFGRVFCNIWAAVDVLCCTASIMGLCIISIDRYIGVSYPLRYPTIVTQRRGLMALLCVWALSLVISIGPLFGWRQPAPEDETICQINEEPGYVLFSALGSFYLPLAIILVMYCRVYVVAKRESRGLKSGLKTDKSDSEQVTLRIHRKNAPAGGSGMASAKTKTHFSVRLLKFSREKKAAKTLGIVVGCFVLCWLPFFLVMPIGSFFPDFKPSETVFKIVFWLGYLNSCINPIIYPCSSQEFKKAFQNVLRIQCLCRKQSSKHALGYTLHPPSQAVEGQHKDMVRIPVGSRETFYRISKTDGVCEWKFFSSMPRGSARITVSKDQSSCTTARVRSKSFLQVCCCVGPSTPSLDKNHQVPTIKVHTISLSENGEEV

[2] = molecular target: T2, Alpha-2C adrenergic receptor (Homo sapiens, UniProt P18825); experiment: Agonist activity at human alpha2C-adrenergic receptor
T2 sequence (P18825 whole entry): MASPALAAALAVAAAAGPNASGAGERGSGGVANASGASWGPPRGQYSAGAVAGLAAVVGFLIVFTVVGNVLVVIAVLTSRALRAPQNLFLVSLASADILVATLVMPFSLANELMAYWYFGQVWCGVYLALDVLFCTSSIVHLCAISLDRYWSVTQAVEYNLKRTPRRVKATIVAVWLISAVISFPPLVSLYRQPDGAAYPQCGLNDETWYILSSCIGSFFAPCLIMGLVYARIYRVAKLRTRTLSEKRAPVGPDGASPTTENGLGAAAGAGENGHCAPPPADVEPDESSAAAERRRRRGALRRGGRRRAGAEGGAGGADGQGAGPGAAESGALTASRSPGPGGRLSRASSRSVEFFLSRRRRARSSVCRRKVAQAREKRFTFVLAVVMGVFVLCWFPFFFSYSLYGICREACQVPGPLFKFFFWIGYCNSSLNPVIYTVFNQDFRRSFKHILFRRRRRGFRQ

Rattus norvegicus = experiment: Cardiotoxicity in anesthetized Sprague-Dawley rat assessed as increase in heart rate at 3 mg/kg, iv measured for 30 mins relative to control; assay type: toxicity, organism-based; details: in vivo, 0.5 h
Outline: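 Male Sprague-Dawley rats (200-300 g) were anesthetized with sodium pentobarbital (50 mg/kg i.p. plus 25 mg/kg s.c.). The compound was injected via the cannulated left femoral vein once BP and HR were stable, and HR and MBP were recorded for 30 min. Results are the maximum % increase or decrease from baseline, as mean ± SEM. Where given, silodosin (0.01 mg/kg iv) preceded the compound.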

[3] = molecular target: Beta-2 adrenergic receptor (Homo sapiens, UniProt P07550); experiment: Agonist activity at human beta2-adrenergic receptor expressed in CHO cells assessed as increase of cAMP level after 30 mins; assay type: functional, cell-based
Outline: (§1)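 Stably transfected CHO cells expressing human β1, β2 or β3 or marmoset β3 receptor were grown in Ham's F-12 with 10% FBS and geneticin, seeded at 2×10⁴ cells/well and grown about 20 h. Cells spent 15 min serum-free, then 30 min with compound in medium containing HEPES and isobutylmethylxanthine. Lysate cAMP was measured by kit. […] EC50 is the half-maximal concentration for each compound.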

Homo sapiens [4] = species on record: Homo sapiens; experiment: Selectivity ratio of EC50 for human beta2-adrenergic receptor to EC50 for human beta3-adrenergic receptor
[5] = molecular target: Beta-1 adrenergic receptor (Homo sapiens, UniProt P08588); experiment: Intrinsic activity at human beta1-adrenergic receptor expressed in CHO cells assessed as increase of cAMP level after 30 mins relative to isoproterenol; assay type: functional, cell-based; outline: as §1
[6] = molecular target: T3, Alpha-2A adrenergic receptor (Homo sapiens, UniProt P08913); experiment: Agonist activity at human alpha2A-adrenergic receptor
T3 sequence (P08913 whole entry): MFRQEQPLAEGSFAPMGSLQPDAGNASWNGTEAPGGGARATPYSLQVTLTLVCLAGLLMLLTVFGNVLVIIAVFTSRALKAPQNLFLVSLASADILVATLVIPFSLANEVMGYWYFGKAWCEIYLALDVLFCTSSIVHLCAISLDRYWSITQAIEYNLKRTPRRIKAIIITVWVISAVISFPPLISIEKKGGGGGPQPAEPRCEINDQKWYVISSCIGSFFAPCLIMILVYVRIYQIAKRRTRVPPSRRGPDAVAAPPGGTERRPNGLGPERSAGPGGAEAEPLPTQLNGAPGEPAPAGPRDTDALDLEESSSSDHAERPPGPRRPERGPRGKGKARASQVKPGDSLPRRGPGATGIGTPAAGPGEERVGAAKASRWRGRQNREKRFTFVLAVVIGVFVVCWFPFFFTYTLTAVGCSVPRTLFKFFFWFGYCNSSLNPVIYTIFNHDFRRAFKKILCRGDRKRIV

Homo sapiens [7] = species on record: Homo sapiens; experiment: Selectivity ratio of EC50 for human alpha1A-adrenergic receptor to EC50 for human beta3-adrenergic receptor

Beta-2 adrenergic receptor, sequence (P07550 whole entry): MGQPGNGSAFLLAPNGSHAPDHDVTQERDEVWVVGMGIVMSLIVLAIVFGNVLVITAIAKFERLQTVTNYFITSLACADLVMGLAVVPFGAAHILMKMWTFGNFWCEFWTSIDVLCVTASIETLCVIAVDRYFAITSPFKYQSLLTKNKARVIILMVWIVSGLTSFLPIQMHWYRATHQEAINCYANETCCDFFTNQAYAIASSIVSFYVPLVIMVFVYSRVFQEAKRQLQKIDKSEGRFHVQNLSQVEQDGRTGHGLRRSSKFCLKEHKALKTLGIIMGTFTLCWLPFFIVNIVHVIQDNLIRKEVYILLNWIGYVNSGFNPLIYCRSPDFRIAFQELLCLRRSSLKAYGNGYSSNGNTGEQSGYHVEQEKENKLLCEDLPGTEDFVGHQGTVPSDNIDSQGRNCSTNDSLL
Beta-1 adrenergic receptor, sequence (P08588 whole entry, looked up): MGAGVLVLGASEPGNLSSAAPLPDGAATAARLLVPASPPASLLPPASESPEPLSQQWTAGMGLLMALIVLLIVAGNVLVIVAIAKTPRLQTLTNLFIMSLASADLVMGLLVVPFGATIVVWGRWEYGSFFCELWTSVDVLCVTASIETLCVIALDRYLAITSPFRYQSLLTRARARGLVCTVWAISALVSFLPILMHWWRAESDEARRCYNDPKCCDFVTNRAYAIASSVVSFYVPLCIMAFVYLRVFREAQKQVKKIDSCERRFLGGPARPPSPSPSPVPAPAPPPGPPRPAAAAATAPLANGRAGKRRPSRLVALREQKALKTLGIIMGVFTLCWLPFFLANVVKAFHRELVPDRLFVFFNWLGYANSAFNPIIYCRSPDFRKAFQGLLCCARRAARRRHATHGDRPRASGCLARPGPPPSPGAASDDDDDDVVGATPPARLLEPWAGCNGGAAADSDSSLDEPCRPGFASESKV

Intrinsic activity [1]: 71%
EC50 [2]: > 10 µM
EC50 [3]: > 10 µM
Ratio EC50 (Homo sapiens [4]): > 476
Intrinsic activity [5]: 6%
EC50 [6]: > 10 µM
Ratio EC50 (Homo sapiens [7]): 10
SMILES: Cc1n[nH]c2cc(OCCNC[C@H](O)c3cccc(NS(C)(=O)=O)c3)ccc12
Activity (Rattus norvegicus): 7.9%
